Screens from PubChem.
A selection: hits, their analogues and other compounds. The true share with any hit is near 2.8%.
HTRA1 inh – HTRA1 (human) protease inhibition | Q92743 | recombinant HTRA1, FP-rhodamine activity-based probe, fluorescence polarization | inhibition, % at 5.96 µM | hit rate 0.5% among 340,000; in the data active = inhibition above about 36%;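 also: 0% = enzyme with DMSO and 100% = wells lacking enzyme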
PAFAH2 inh – inhibitors of human PAFAH2; Q99487; recombinant PAFAH2, FP-rhodamine activity probe, fluorescence polarization; hit rate 0.99% among 340,000; inhibition, % at 3.39 µM; AID 492956;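 active = inhibition above the mean over all tested compounds plus 3 SD, cut at about 30% in these data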;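 also: inhibitors block probe labeling of enzyme so polarization drops; 0% = enzyme with DMSO and 100% = wells lacking PAFAH2 protein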
pPAFAH FP inh – inhibitors of human plasma PAF acetylhydrolase (pPAFAH). Q13093. hit rate 1.5% among 330,000. inhibition, % at 3.39 µM. recombinant pPAFAH, FP-rhodamine probe fluorescence polarization. AID 463082;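 active = inhibition above the mean inhibition across the screen plus 3 SD, cut at about 25% in these data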;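 also: inhibitors block binding of the rhodamine activity-based probe so polarization drops; 0% = enzyme with DMSO and 100% = wells lacking pPAFAH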
PAFAH1B2 inh – PAFAH1B2 (human) inhibition; P68402; recombinant PAFAH1B2, FP-rhodamine activity probe, fluorescence polarization; inhibition, % at 3.39 µM; hit rate 1.2% among 340,000; AID 492953;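 active = inhibition above the mean of all tested compounds plus 3 SD, cut at about 24% in these data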;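 also: 0% = enzyme with DMSO and 100% = wells lacking PAFAH1B2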
Target sequence (P68402 whole entry, looked up): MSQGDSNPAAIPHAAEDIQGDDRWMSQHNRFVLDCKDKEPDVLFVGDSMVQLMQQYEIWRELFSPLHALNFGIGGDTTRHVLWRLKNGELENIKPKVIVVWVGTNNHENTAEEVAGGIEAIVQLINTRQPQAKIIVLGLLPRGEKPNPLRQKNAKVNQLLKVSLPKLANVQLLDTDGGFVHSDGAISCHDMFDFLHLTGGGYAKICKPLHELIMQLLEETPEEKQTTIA
PAFAH1B3 inh – blocks human PAF acetylhydrolase 1B catalytic subunit 3; hit rate 0.28% among 340,000; recombinant PAFAH1B3, FP-rhodamine probe, fluorescence polarization; Q15102; inhibition, % at 3.39 µM; AID 492972;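 active = inhibition above the screen-wide average of all tested compounds plus 3 SD, cut at about 25% in these data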;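 also: 0% = enzyme with DMSO only and 100% = wells lacking PAFAH1B3 protein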
ABHD4 inh – ABHD4 (mouse) inhibition, primary FP screen | purified mABHD4, FP-Rh probe fluorescence polarization | inhibition, % at 8.92 µM | hit rate 0.54% among 370,000;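 active = inhibition exceeding the mean over every tested compound plus 3 SD, cut at about 30% in these data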;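 also: 0% = plate median of compound wells and 100% = S159A mutant with DMSO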
Target sequence (Q8VD66 whole entry, looked up): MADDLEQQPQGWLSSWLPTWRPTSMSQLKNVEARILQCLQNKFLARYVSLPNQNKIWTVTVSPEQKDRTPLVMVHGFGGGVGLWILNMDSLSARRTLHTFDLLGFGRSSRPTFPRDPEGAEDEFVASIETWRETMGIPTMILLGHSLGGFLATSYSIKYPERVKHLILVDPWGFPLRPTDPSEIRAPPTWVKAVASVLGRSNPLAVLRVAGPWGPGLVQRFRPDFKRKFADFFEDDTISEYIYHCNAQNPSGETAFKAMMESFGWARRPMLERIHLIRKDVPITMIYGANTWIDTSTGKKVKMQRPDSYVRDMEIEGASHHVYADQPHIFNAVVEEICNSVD
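Doses – 8.92 µM, single dose · Material – wild-type mouse ABHD4 protein · Replication – single well per compound (singlicate) · Measure – percent inhibition of probe binding, normalized to plate controls · Schedule – 45 min compound pre-incubation plus 60 min probe step, 25 °C · Detection – fluorescence polarization with parallel and perpendicular emission, 525/598 nm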
Numbers without * were called inactive; nt = no result shown.

SMILES | HTRA1 inh | PAFAH2 inh | pPAFAH FP inh | PAFAH1B2 inh | PAFAH1B3 inh | ABHD4 inh
COc1ccc(Oc2c(Cl)cnn(C3c4ccccc4-c4ccccc43)c2=O)cc1 | nt | nt | nt | nt | nt | -2
Cc1ccsc1C(=O)OCC(=O)NC1CCCC(C)C1C (stereo not drawn) | -4 | 85* | 32* | 5 | 6 | 3
O=C(O)CN1C(=O)/C(=C\c2ccccc2OCc2ccc(Cl)cc2Cl)SC1=S | -86 | 29 | 34* | 15 | 5 | -26
O=C(NN=C1CCCC1)c1cc(Cl)cc(Cl)c1O | 10 | 7 | 34* | 0 | 14 | 16
Cc1cc(CSCc2ccc(Cl)cc2)no1 | 4 | 0 | 3 | 27* | -3 | -17
Cc1oc(C)c2c(=O)ccc3c(c12)OC(N)=C(C#N)C3c1ccccc1Cl (stereo not drawn) | 10 | 4 | 25* | -10 | -1 | 19
CCCOc1ccc(C(=O)ON=C2CCN(C)CC2)cc1 | 5 | 78* | 26* | 4 | -4 | -4
O=C(NCCCc1ccccc1)C1CCN(c2nc(-c3ccc(Br)cc3)cs2)CC1 | nt | nt | nt | nt | nt | -3
Cc1ccc(NC(=O)c2cc(N3C(=O)C4CC=CCC4C3=O)ccc2N2CCOCC2)cc1Cl (stereo not drawn) | -3 | 3 | 26* | -3 | 12 | nt
C/C(C=Nn1c(-c2ccc(F)cc2)n[nH]c1=S)=C/c1ccco1 | nt | nt | nt | nt | nt | 14
C1CCCCCC2(CCCCC1)OCC(CN1CCOCC1)O2 (stereo not drawn) | -1 | 9 | 4 | 26* | 6 | 0
O=C(O)c1[nH]c2ccccc2c1NS(=O)(=O)c1ccc(F)cc1 | 2 | 3 | 3 | 24* | -1 | 6
CC[C@H]1/C(=C/c2ccccc2)N2C(=O)C[C@H](c3ccccc3)N=C2N1C | nt | nt | nt | nt | nt | -6
CCOc1cc(Br)cc(/C=C2\SC(=Nc3ccccc3)NC2=O)c1O | -8 | 12 | 25* | 6 | 7 | -6
O=C(/C(=N\Nc1ccc([N+](=O)[O-])cc1)Sc1nnnn1-c1ccccc1)c1ccccc1 | -6 | 13 | 10 | 16 | 2 | 5
CC(CCc1ccccc1)NS(=O)(=O)c1ccccc1F (stereo not drawn) | -12 | 4 | 4 | 29* | 6 | -1
CCCC(C)NC(=O)c1c2c(nc3ccccc13)CCC2 (stereo not drawn) | 10 | 3 | 4 | 0 | 8 | -2
CCN(CC)CCn1c(SCC(=O)Nc2ccc3c(c2)CCC3)nc2ccccc2c1=O | -8 | 6 | 2 | 25* | -6 | 0
CCC(C)CCCCCCCCCCC(=O)O (stereo not drawn) | -10 | 9 | 7 | 48* | 14 | -2
NC(=O)C1CCCN(S(=O)(=O)c2ccc(Br)cc2)C1 (stereo not drawn) | -5 | 15 | 1 | 28* | 3 | -5
O=C1CC(Nc2ccc(N3CCOCC3)cc2)C(=O)N1c1ccccc1 (stereo not drawn) | 14 | -1 | 17 | 5 | -6 | nt
O=C(COc1c(Cl)cc(Cl)cc1Cl)N/N=C/c1ccc[nH]1 | nt | nt | nt | nt | nt | -2
O=C(N[C@@H](Cc1ccccc1)C(=O)NCP(=O)(O)OC(Cc1ccccc1)C(=O)O)OCc1ccccc1 (stereo partly drawn) | nt | nt | nt | nt | nt | 1
O=C(CSc1nc2ccccc2n1Cc1ccccc1Cl)N/N=C\c1cccc(Oc2ccccc2)c1 | nt | nt | nt | nt | nt | -1
Nc1nnc(CC(=O)N/N=C/c2ccc(-c3ccccc3)o2)s1 | 3 | 12 | 3 | 2 | 4 | 12
SMILES | HTRA1 inh | PAFAH2 inh | pPAFAH FP inh | PAFAH1B2 inh | PAFAH1B3 inh | ABHD4 inh
N#CC1=C(N)c2ccccc2CC12CCCCC2 | -21 | 4 | 7 | 35* | -5 | -3
O=C(COC(=O)c1ccc([N+](=O)[O-])s1)NC(=O)NCc1ccccc1 | 22 | 40* | 14 | 8 | 30* | 4
COC(=O)[C@H]1C[C@@]2(N3CCCC3)c3ccccc3N[C@H]2N1S(=O)(=O)c1ccc([N+](=O)[O-])cc1 | nt | nt | nt | nt | nt | 6
O=c1cc(-c2ccccc2)oc2cc(O)ccc12 | -7 | -3 | nt | 2 | 3 | -16
CC(Cc1n[nH]c(=S)o1)c1ccccc1 (stereo not drawn) | -3 | 13 | 2 | 26* | 2 | -6
CS(=O)(=O)c1nc(S(=O)(=O)c2ccc(Cl)cc2)c(N2CCN(CCO)CC2)s1 | -1 | 3 | 5 | 2 | 8 | -3
CCC1Nc2ncnc(N3CCc4ccccc4C3)c2N(Cc2ccc(Cl)cc2)C1=O (stereo not drawn) | -23 | 2 | 6 | 26* | -7 | -4
COc1ccc2[nH]c(C(=O)O)c(NS(=O)(=O)c3ccc(F)cc3)c2c1 | 3 | 5 | 4 | 27* | 8 | 3
O=c1[nH]c2ccc(S(=O)(=O)N3CCCC3)cc2o1 | nt | nt | nt | nt | nt | -1
CCOC(=O)Nc1ccc(C)cc1NC(=O)OCC | 4 | 8 | -6 | 3 | 4 | 4
Cc1ccc(-c2c(NC(=O)C3CC3)nc3ncccn23)cc1 | nt | nt | nt | nt | nt | 2
CC(=O)CC[C@H]1CC[C@]2(CCCN(C(=O)C3CCCC3)C2)O1 | nt | nt | nt | nt | nt | 2
Cc1ccc(S(=O)(=O)NCCCNS(=O)(=O)c2ccc(C)cc2)cc1 | 10 | -6 | 26* | 4 | -1 | -5
COC(=O)[C@]12C=CCN1[C@@H](c1ccc(C(F)(F)F)cc1)c1c(c3ccccc3n1S(=O)(=O)c1ccc(C)cc1)C2 | nt | nt | nt | nt | nt | 15
O=C(N[C@H]1C[C@@H]2O[C@@H](CO)CC[C@@H]2O[C@@H]1CCc1ccc(-c2cccnc2)cc1)c1cccc(F)c1 | nt | nt | nt | nt | nt | -8
C=CCN1C(=O)[C@H](CC(=O)NCc2cccc3ccccc23)[C@@]2(C(=O)OCC)CCCC=C12 | nt | nt | nt | nt | nt | -3
O=C(Nc1ccc(-c2cnco2)cc1)c1ccc(Cl)cc1 | nt | nt | 29* | nt | nt | -2
COc1ccc(N2CCN(CCNS(=O)(=O)c3ccc(Br)s3)CC2)cc1 | nt | nt | nt | nt | nt | 4
O=C(O)c1ccccc1C(=O)Nc1cc(C(F)(F)F)ccc1N1CCCC1 | -16 | 8 | 30* | 6 | 5 | -17
O=C(C[C@@H]1C/C=C/CC[C@@H](Cc2ccc(F)cc2)C(=O)O[C@@H](c2ccccc2)CNC1=O)NCCO | 5 | 1 | 7 | 18 | -5 | 4
O=C(COC(=O)Cc1ccsc1)NC1CCCCCC1 | 1 | 14 | 30* | 11 | 4 | 4
O=C(CSc1ccccc1)N/N=C/c1ccccc1O | 2 | 14 | 4 | 27* | 4 | -2
CN(C(=O)COC(=O)c1ccc(Cl)c(S(=O)(=O)N2CCCCCC2)c1)C1CCS(=O)(=O)C1 (stereo not drawn) | -1 | 4 | 1 | 3 | 2 | 4
O=C(COC(=O)c1ccc2ncsc2c1)NCc1cccc(Cl)c1 | -20 | 21 | -2 | 2 | 0 | -10
COCCNC(=S)N(C)[C@H]1C[C@H]2c3[nH]c4c(-c5cccc(C)c5)cccc4c3CCN2C[C@H]1[C@H](C)O | nt | nt | nt | nt | nt | 11
COc1ccc(C2C(C(=O)N3CCCCC3C)CC(=O)N2c2ccc(OC)cc2)cc1 (stereo not drawn) | nt | nt | nt | nt | nt | 0
Cc1ccc(C(=O)N2CCCC2)cc1S(=O)(=O)Nc1ccccc1 | -1 | 8 | 30* | 0 | 4 | -3
O=S(=O)(Nc1nc(-c2ccccc2)cs1)c1cc(Cl)ccc1Cl | -16 | 21 | 28* | -3 | -6 | -29
